In publication PMC4327866 (Journal of controlled release : official journal of the …, 2014):
Where “and” joins values, the source holds several entries; their conditions need not be identical. Identical values can stand only once.

Assays:
[1] = Optical characterization of the ELP phase diagram; assay type: physicochemical; details: for Tt (observed transition temperature): 25 μM in PBS, turbidity at 350 nm, ramp 1 °C min−1, maximum first derivative of the curve; for slope of transition temperature vs log10 concentration / y-intercept of transition temperature vs log10 concentration: log-linear regression of Tt vs concentration, 5–100 μM in PBS, mean [95% CI]; for temperature of phase separation (Figure 2 legend, approximate): optical density as a function of temperature and concentration; for Property at 37 °C: state of the protein polymer at 37 °C (soluble / nanoparticle / coacervate)
Procedure, shortened: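 Turbidity (350 nm) of protein polymer solutions in PBS was recorded as a function of temperature across several concentrations. Tt was the maximum of the first derivative of the curve. Observed Tt was reported at 25 μM. Slope and intercept came from log-linear regression, Tt = m Log₁₀[C_ELP] + b. Mean [95% CI].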

[2] = Dynamic light scattering: hydrodynamic radius and polydispersity; assay type: physicochemical; details: DLS; for nanoassembly by dynamic light scattering: below the transition temperature; for hydrodynamic radius at 37 °C: filtered through 0.2 μm cellulose acetate; for hydrodynamic radius retained below the transition temperature: 25 μM in PBS (Discussion); for temperature up to which the nanoparticles are stable: 4 to 60 °C in 1 °C increments
Procedure, shortened: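 Test protein polymers at 25 μM in PBS, passed through 0.2 μm cellulose acetate filters, spun at 4 °C, 1200 rpm to clear air bubbles, and overlaid with mineral oil against evaporation. Hydrodynamic radius and polydispersity were read on a DLS plate reader from 4 to 60 °C in 1 °C steps.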

[3] = Negative and cryogenic transmission electron microscopy of nanoparticles; assay type: physicochemical; details: average ± 95% confidence interval
Procedure, shortened: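 Samples at 25 μM, unfiltered or 0.2 μm filtered. Negative TEM used carbon-coated copper grids, excess wicked off, 2 wt% aqueous uranyl acetate stain, 100 kV. Cryo-TEM used plasma-treated lacey carbon grids plunged into liquid-nitrogen-cooled ethane, 80 kV. Sizes were averaged over three fields (>50 particles/image TEM; 20 cryo-TEM). Bilayer thickness was taken at three points per vesicle circumference. Mean ± 95% CI.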

[4] = design: species or system rats; details: rat, in vivo

Substance	Tt (observed transition temperature) [1] [°C]	slope of transition temperature vs log10 concentration [1]	y-intercept of transition temperature vs log10 concentration [1] [°C]	temperature of phase separation (Figure 2 legend, approximate) ([1]; PBS)	Property at 37 °C ([1]; PBS)	nanoassembly by dynamic light scattering ([2]; 25 μM in PBS)	hydrodynamic radius at 37 °C ([2]; 25 μM in PBS, 37 °C)	hydrodynamic radius retained below the transition temperature [2] [nm]	temperature up to which the nanoparticles are stable ([2]; 25 μM in PBS) [°C]	Plasma clearance, CLp [4] [mL/min]	Volume of distribution, V0 [4] [mL]	also measured
G(VPGAG)192Y [A192]	61.9	−9.2 °C/log10(μM)	74.9	~60 °C	soluble	do not exhibit any signs of nanoassembly	5 nm	–	–	–	–	–
MDWFKAFYDKVAEKFKEAFGLVPRGS G(VPGAG)192Y [L4F-A192]	45.8	−2.6 °C/log10(μM)	49.6	–	nanoparticle	form nanoparticles	50 nm and ~50 nm	50	46	0.37	26	depression of transition temperature below the parent ELP ([1]; at 25 μM): 14 °C; temperature of phase separation / transition temperature ([1]; at 25 μM, optical density, PBS): above 47 °C; polydispersity ([2]; 25 μM in PBS, 37 °C): 9 nm; nanoparticle radius, negative TEM, unfiltered ([3]; 25 μM, 2 % uranyl acetate stain, unfiltered): 41 ± 16 nm; vesicle radius, cryo-TEM, filtered ([3]; 25 μM, filtered through 0.2 μm): 43 ± 17 nm and 43 nm; vesicle radius, cryo-TEM, unfiltered ([3]; 25 μM, unfiltered): 36 ± 13 nm; membrane thickness, cryo-TEM, filtered ([3]; 0.2 um filtered, n = 8): 6.8 ± 0.7 nm and 6.8 nm; membrane (wall) thickness, cryo-TEM, unfiltered ([3]; unfiltered, n = 18): 8.4 ± 1.3 nm and 8.4 nm; plasma half-life (approximate) [4]: approximately 1 hr; volume of distribution relative to free L4F peptide [4]: approximately twice
Met-Asp-Trp-Phe-Lys-Ala-Phe-Tyr-Asp-Lys-Val-Ala-Glu-Lys-Phe-Lys-Glu-Ala-Phe-Leu-FITC [Free L4F, reference compound]	–	–	–	–	–	–	–	–	–	0.12	12	–
G(VPGVG VPGAG VPGAG)64Y [V2A192]	47.2	−5.8 °C/log10(μM)	55.9	around 47 °C	soluble	do not exhibit any signs of nanoassembly	5 nm	–	–	–	–	–
MDWFKAFYDKVAEKFKEAFGLVPRGS G(VPGVG VPGAG VPGAG)64Y [L4F-V2A192]	34.3	−1.3 °C/log10(μM)	36.2	about 34 °C	–	form nanoparticles	42 nm and ~50 nm	42	34	–	–	–
